High-throughput results as filed in PubChem BioAssay.
The full list was thinned out, with hits kept by preference.
UPR XBP1 act: adaptive UPR (XBP1) activation. CHO-XBP1 luciferase reporter, IRE1-XBP1 UPR activation, luminescence; percent of tunicamycin response, DMSO as zero. activation, % at 20 µM. actives 0.33% (n = 330,000);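 active = versus positive control, 20 µM dose yields 30% or more activation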;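 note: 100% = tunicamycin at 10 µg/mL and 0% = DMSO only wells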
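Material – CHO cell line with stable XBP1 luciferase reporter · Buffer or medium – F12 plus 10% FBS · Compound – single point, 20 µM final compound, 1% DMSO · Schedule – 16-18 h cell attachment at 37 °C, then 6 h compound exposure · Signal – Steady-Glo luminescence read · Benchmarks – high control tunicamycin 10 µg/mL final, low control DMSO vehicle only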
V-ATPase pHluor: alters yeast V-ATPase proton transport; S. cerevisiae, pHLuorin cytosolic pH fluorescence; response, % at 10 µM; actives 0.37% (n = 350,000); AID 504577; in the data active = response mostly above about 7.3%, no sharp cut-off; inactive = mostly below about 5.4%; note: actives read high
Tb MetRS inh: blocks T. brucei methionyl-tRNA synthetase activity; inhibition, % at 11.9 µM; actives 0.4% (n = 360,000); AID 624268; purified T. brucei MetRS, ATP depletion, Kinase-Glo luminescence;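 active = inhibition above a per-plate cutoff of the control wells' mean inhibition plus 3 SD, cut at about 5.5% in these data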;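 note: 0% = DMSO wells median and 100% = median of wells with control inhibitor compound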
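Material: T. brucei methionyl-tRNA synthetase, purified; reagent: substrates ATP, L-methionine and bulk Escherichia coli tRNA; dosing: 11.9 µM single point; timing: 15 min plus 2 h at 25 °C; detection: luminescence of leftover ATP; evaluation: % inhibition; control set: DMSO-only wells as low control; replicates: singlicate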
UPR CHOP act: apoptotic UPR (CHOP) activation | CHO-CHOP luciferase reporter, luminescence; percent of tunicamycin response over DMSO baseline | actives 0.34% (n = 330,000) | activation, % at 10 µM | AID 449763;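 active = at 10 µM dose, activation of 40% or more, normalized to positive control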;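 note: 100% = tunicamycin at 10 µg/mL and 0% = DMSO alone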
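System: CHO CHOP reporter cells. Amount: 500 cells per well. Buffer or medium: F12 medium, 10% FBS. Compound dosing: one dose, 10 µM in 0.5% DMSO. Incubation: 6 h compound exposure at 37 °C after overnight seeding. Technique: Steady-Glo luciferase luminescence. Benchmarks: tunicamycin and DMSO controls.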
CHOP inh: inhibitors of CHOP induction in ER stress response | CHO-K1 CHOP-promoter luciferase, tunicamycin-induced, 15-18 h | inhibition, % at 10 µM | actives 3.8% (n = 220,000);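 active = compounds that reduced the stress-induced luciferase reporter signal by more than about 70% of percent inhibition, limit read from the data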;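 note: 0% = tunicamycin plus vehicle and 100% = wells without tunicamycin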
* marks the source's active call; other numbers are inactive results; / = no result shown; + = active, no number.

SMILES | UPR XBP1 act | V-ATPase pHluor | Tb MetRS inh | UPR CHOP act | CHOP inh
COC(=O)c1cc(S(=O)(=O)N2CCN(c3cccc(Cl)c3)CC2)c[nH]1 | -4.9 | -0.8 | -0.3 | 0.5 | /
CC(=O)Nc1ccc(-c2nnc(SCC(=O)n3c4c(c5ccccc53)CCCC4)n2C)cc1 | / | 0.7 | 0.7 | / | 78.4*
Cc1ccc(OCC(=O)NC2=NCCS2)cc1 | 1.8 | -6.8 | 0.0 | -3.1 | 9.3
COc1ccc(-c2cc(-c3ccc(F)cc3)nc(N3CCN(C)CC3)n2)cc1 | 13.9 | 7.4 | 0.3 | 13.7 | 86.7*
CCc1c(-c2cccc(OC)c2)ncn1Cc1cccc(-c2ccccc2)c1 | / | / | -0.6 | / | /
CCC(C)Sc1ccc([C@H]2N[C@@](C)(C(=O)OC)[C@H]3C(=O)N(C)C(=O)[C@@H]23)cc1 (stereo partly drawn) | -0.5 | -2.0 | -0.3 | 0.0 | /
O=C(Cc1cccc2ccccc12)Nc1ccc(-c2cc3ccccc3oc2=O)cc1 | -10.0 | -0.5 | 0.0 | -6.5 | 81.2*
CC(=O)OC1COC(N2CCc3cc(Br)c([N+](=O)[O-])cc32)C(OC(C)=O)C1OC(C)=O (stereo not drawn) | -1.5 | -1.8 | 0.6 | -0.7 | 89.0*
Cc1ccc(-n2nnnc2SCC(=O)c2c(N)n(C3CC3)c(=O)[nH]c2=O)cc1 | 4.7 | 747.8* | -0.3 | 3.0 | /
CSc1ccc(CNc2ccc(C)c(C)c2)cc1 | 1.0 | 1.1 | 0.1 | 1.5 | 91.6*
O=C(NC(=S)Nc1cc(C(F)(F)F)ccc1Cl)c1ccccc1 | -0.9 | 2.6 | 0.4 | 0.2 | 88.8*
CCCSc1nsc(NC(=O)C(c2ccccc2)c2ccccc2)n1 | 0.2 | 0.6 | -1.0 | -0.9 | 92.7*
Cc1sc(NC(=O)CSC2=NCCS2)nc1-c1ccccc1 | 1.8 | -1.3 | -0.4 | 0.8 | 72.6*
C=CCNCCCCOc1c(Cl)cc(C)cc1Br | 0.7 | -0.3 | -0.9 | 0.8 | -16.6
O=C(O)CCN1C(=O)/C(=C\c2cccc(OCC(=O)Nc3ccc(Cl)cc3)c2)SC1=S | 0.1 | -0.7 | 1.8 | 1.1 | 4.7
Cc1sc2ncn(-n3c(C)ccc3C)c(=O)c2c1C | -5.2 | 0.7 | -0.8 | 0.5 | 27.0
O=C(Nc1ccc(Br)cc1)N1CCCCC1 | 1.6 | 3.5 | 0.4 | 2.8 | -32.7
Cc1nc(SCC(=O)c2cc(C)n(C3CC3)c2C)c2ccccc2n1 | / | 1.0 | -0.1 | / | /
Cc1ccc(C)c(N2CCN(C(=O)c3ccc(CSc4nc5ccncc5[nH]4)cc3)CC2)c1 | 1.0 | -2.9 | -0.1 | 4.2 | 72.0*
CC(C)CN=Cc1c(O)c([N+](=O)[O-])cc2oc3c(c12)CCCC3 | -1.6 | 2.4 | -0.2 | 0.8 | 84.1*
COc1ccc(S(=O)(=O)N2CCC(O)(c3ccc(Cl)cc3)CC2)cc1OC | 0.2 | 17.1* | -0.2 | -0.6 | 24.9
Cc1c([N+](=O)[O-])cc(C(=O)Nc2ccc(Cc3ccncc3)cc2)cc1[N+](=O)[O-] | -2.1 | 0.8 | -0.5 | -0.9 | 77.3*
Nc1c(C(O)(C(F)(F)F)C(F)(F)F)cc(C(O)(C(F)(F)F)C(F)(F)F)c2ccccc12 | -1.4 | 2.3 | -0.6 | 4.6 | 94.5*
Cc1ccccc1NS(=O)(=O)c1cc(C(=O)NCCSC2CCCCC2)ccc1C | -1.9 | -0.2 | 0.6 | -0.9 | 71.9*
COc1ccc(Nc2c(C3CC3)nc3nc(C)cc(C)n23)cc1 | / | / | -1.1 | / | /
SMILES | UPR XBP1 act | V-ATPase pHluor | Tb MetRS inh | UPR CHOP act | CHOP inh
COc1ccc(NC(=O)C2CC(=O)n3c(nc4ccccc43)N2)cc1 (stereo not drawn) | -1.3 | 6.1 | -0.2 | -1.0 | -0.4
C=CCSC1=N/C(=C\c2ccc(C)o2)C(=O)S1 | 7.2 | 6.9 | -0.8 | -2.4 | 71.5*
Cc1nn(CCc2nn[nH]n2)c2nc(-c3ccc(C4CCCCC4)cc3)cc(C(F)(F)F)c12 | 7.1 | 2.5 | -0.6 | 2.7 | 106.4*
CN(C)c1ccc(C(=O)N/N=C/c2cc(Br)cc(Br)c2O)cc1 | -1.6 | -10.6 | -0.5 | -2.1 | 90.6*
COc1ccc(-c2nc3ccccc3c(=O)n2CCOc2cc(C)ccc2C)cc1 | -3.3 | 4.9 | -0.8 | -2.4 | 5.3
O/N=C/c1cc(Br)cc(Br)c1OCc1ccccc1 | 1.9 | -11.4 | -0.2 | -2.1 | 91.7*
